According to ChEMBL document CHEMBL4145521, “Regioselective synthesis of 3,4-diaryl-5-unsubstituted isoxazoles, analogues of natural cytostatic combretastatin A4” (Eur J Med Chem, 2018):

Experiments:
Assay type in all cases: functional
[1] = tested on: SK-MEL-5; assay: Cytotoxicity against human SK-MEL-5 cells assessed as cell growth at 1 uM incubated for 48 hrs by sulforhodamine B assay relative to control; details: SK-MEL-5, 48 h, read-out: Activity
[2] = tested on: SK-MEL-28; assay: Cytotoxicity against human SK-MEL-28 cells assessed as cell growth at 0.01 uM incubated for 48 hrs by sulforhodamine B assay relative to control; details: SK-MEL-28, 48 h, read-out: Activity
[3] = tested on: NCI-H522; assay: Cytotoxicity against human NCI-H522 cells assessed as cell growth at 0.01 uM incubated for 48 hrs by sulforhodamine B assay relative to control; details: NCI-H522, 48 h, read-out: Activity
[4] = tested on: MOLT-4; assay: Cytotoxicity against human MOLT4 cells assessed as cell growth at 10 uM incubated for 48 hrs by sulforhodamine B assay relative to control; details: MOLT-4, 48 h, read-out: Activity
[5] = tested on: BT-549; assay: Cytotoxicity against human BT549 cells assessed as cell growth at 0.1 uM incubated for 48 hrs by sulforhodamine B assay relative to control; details: BT-549, 48 h, read-out: Activity
[6] = tested on: T47D; assay: Cytotoxicity against human T47D cells assessed as cell growth at 1 uM incubated for 48 hrs by sulforhodamine B assay relative to control; details: read-out: Activity
[7] = tested on: UACC-62; assay: Cytotoxicity against human UACC62 cells assessed as cell growth at 0.01 uM incubated for 48 hrs by sulforhodamine B assay relative to control; details: UACC-62, 48 h, read-out: Activity
[8] = tested on: Paracentrotus lividus; assay: Antimitotic activity against Paracentrotus lividus embryo assessed as cleavage arrest measured at 5.5 hrs post fertilization by light microscopy
Method in brief: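 Sea urchin eggs were fertilized with diluted sperm and cultured at room temperature in filtered seawater with paddle agitation (60 rpm), at up to 2000 embryos/mL. The effective threshold concentration causing cleavage alteration, death before hatching or full mitotic arrest was scored in duplicate.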

[9] = tested on: NCI-H23; assay: Cytotoxicity against human NCI-H23 cells assessed as cell growth at 0.1 uM incubated for 48 hrs by sulforhodamine B assay relative to control; details: NCI-H23, 48 h, read-out: Activity
[10] = tested on: MCF7; assay: Cytotoxicity against human MCF7 cells assessed as cell growth at 1 uM incubated for 48 hrs by sulforhodamine B assay relative to control; details: MCF7, 48 h, read-out: Activity
[11] = tested on: M14; assay: Cytotoxicity against human M14 cells assessed as cell growth at 100 uM incubated for 48 hrs by sulforhodamine B assay relative to control; details: M14, 48 h, read-out: Activity
[12] = tested on: EKVX; assay: Cytotoxicity against human EKVX cells assessed as cell growth at 10 uM incubated for 48 hrs by sulforhodamine B assay relative to control; details: read-out: Activity
[13] = tested on: SK-MEL-2; assay: Cytotoxicity against human SK-MEL-2 cells assessed as cell growth at 10 uM incubated for 48 hrs by sulforhodamine B assay relative to control; details: SK-MEL-2, 48 h, read-out: Activity
[14] = tested on: UACC-62; assay: Cytotoxicity against human UACC62 cells assessed as cell growth at 1 uM incubated for 48 hrs by sulforhodamine B assay relative to control; details: UACC-62, 48 h, read-out: Activity
[15] = tested on: HCC 2998; assay: Cytotoxicity against human HCC2998 cells assessed as cell growth at 100 uM incubated for 48 hrs by sulforhodamine B assay relative to control; details: HCC 2998, 48 h, read-out: Activity
[16] = tested on: CCRF-CEM; assay: Cytotoxicity against human CCRF-CEM cells assessed as cell growth at 0.1 uM incubated for 48 hrs by sulforhodamine B assay relative to control; details: read-out: Activity
[17] = tested on: SF-295; assay: Cytotoxicity against human SF295 cells assessed as cell growth at 1 uM incubated for 48 hrs by sulforhodamine B assay relative to control; details: SF-295, 48 h, read-out: Activity
[18] = tested on: KM12; assay: Cytotoxicity against human KM12 cells assessed as cell growth at 10 uM incubated for 48 hrs by sulforhodamine B assay relative to control; details: KM12, 48 h, read-out: Activity
[19] = tested on: K562; assay: Cytotoxicity against human K562 cells assessed as cell growth at 0.01 uM incubated for 48 hrs by sulforhodamine B assay relative to control; details: K562, 48 h, read-out: Activity
[20] = tested on: KM12; assay: Cytotoxicity against human KM12 cells assessed as cell growth at 100 uM incubated for 48 hrs by sulforhodamine B assay relative to control; details: KM12, 48 h, read-out: Activity
[21] = tested on: RXF 393; assay: Cytotoxicity against human RXF393 cells assessed as cell growth at 0.01 uM incubated for 48 hrs by sulforhodamine B assay relative to control; details: RXF 393, 48 h, read-out: Activity
[22] = tested on: RXF 393; assay: Cytotoxicity against human RXF393 cells assessed as cell growth at 0.1 uM incubated for 48 hrs by sulforhodamine B assay relative to control; details: RXF 393, 48 h, read-out: Activity
[23] = tested on: SF-268; assay: Cytotoxicity against human SF268 cells assessed as cell growth at 0.1 uM incubated for 48 hrs by sulforhodamine B assay relative to control; details: SF-268, 48 h, read-out: Activity
[24] = tested on: SK-MEL-2; assay: Cytotoxicity against human SK-MEL-2 cells assessed as cell growth at 100 uM incubated for 48 hrs by sulforhodamine B assay relative to control; details: SK-MEL-2, 48 h, read-out: Activity
[25] = tested on: SK-OV-3; assay: Cytotoxicity against human SKOV3 cells assessed as cell growth at 1 uM incubated for 48 hrs by sulforhodamine B assay relative to control; details: SK-OV-3, 48 h, read-out: Activity
[26] = tested on: RXF 393; assay: Cytotoxicity against human RXF393 cells assessed as cell growth at 100 uM incubated for 48 hrs by sulforhodamine B assay relative to control; details: RXF 393, 48 h, read-out: Activity
[27] = tested on: NCI-H226; assay: Cytotoxicity against human NCI-H226 cells assessed as cell growth at 100 uM incubated for 48 hrs by sulforhodamine B assay relative to control; details: NCI-H226, 48 h, read-out: Activity
[28] = tested on: SK-MEL-2; assay: Cytotoxicity against human SK-MEL-2 cells assessed as cell growth at 1 uM incubated for 48 hrs by sulforhodamine B assay relative to control; details: SK-MEL-2, 48 h, read-out: Activity
[29] = tested on: 786-0; assay: Cytotoxicity against human 786-0 cells assessed as cell growth at 0.1 uM incubated for 48 hrs by sulforhodamine B assay relative to control; details: 786-0, 48 h, read-out: Activity
[30] = tested on: LOX IMVI; assay: Cytotoxicity against human LOXIMVI cells incubated for 48 hrs by sulforhodamine B assay
[31] = tested on: OVCAR-8; assay: Cytotoxicity against human OVCAR8 cells assessed as cell growth at 100 uM incubated for 48 hrs by sulforhodamine B assay relative to control; details: OVCAR-8, 48 h, read-out: Activity
[32] = tested on: LOX IMVI; assay: Cytotoxicity against human LOXIMVI cells assessed as cell growth at 10 uM incubated for 48 hrs by sulforhodamine B assay relative to control; details: read-out: Activity
[33] = tested on: MDA-MB-231; assay: Cytotoxicity against human MDA-MB-231 cells assessed as cell growth at 0.01 uM incubated for 48 hrs by sulforhodamine B assay relative to control; details: MDA-MB-231, 48 h, read-out: Activity
[34] = tested on: NCI/ADR-RES; assay: Cytotoxicity against human NCI/ADR-RES cells assessed as cell growth at 100 uM incubated for 48 hrs by sulforhodamine B assay relative to control; details: read-out: Activity

COc1ccc(-c2nocc2-c2cc(OC)c(OC)c(OC)c2)cc1 gave a growth at 1 µM [1] of 29%, a growth at 0.01 µM [2] of 94% and a growth at 0.01 µM [3] of 84%. It also gave a growth at 10 µM [4] of 26%, a growth at 0.1 µM [5] of 56% and a growth at 1 µM [6] of 37%. For the same compound, the growth at 0.01 µM [7] was 90%, the EC [8] was 0.1 µM and the growth at 0.1 µM [9] was 67%. For the same compound, the growth at 1 µM [10] was 19%, the growth at 100 µM [11] was -5% and the growth at 10 µM [12] was 32%. For the same compound, the growth at 10 µM [13] was 43%, the growth at 1 µM [14] was 27% and the growth at 100 µM [15] was -47%. It also gave a growth at 0.1 µM [16] of 90%, a growth at 1 µM [17] of 7% and a growth at 10 µM [18] of 6%. For the same compound, the growth at 0.01 µM [19] was 103%, the growth at 100 µM [20] was -45% and the growth at 0.01 µM [21] was 103%. For the same compound, the growth at 0.1 µM [22] was 86%, the growth at 0.1 µM [23] was 63% and the growth at 100 µM [24] was -8%. It also gave a growth at 1 µM [25] of 38%, a growth at 100 µM [26] of -2% and a growth at 100 µM [27] of -20%. For the same compound, the growth at 1 µM [28] was 28%, the growth at 0.1 µM [29] was 54% and the GI50 ([30]; read-out: GI50) was 0.254 µM. It also gave an LC50 (concentration killing 50% of cells) ([30]; read-out: LC50) greater than 100 µM, a TGI ([30]; read-out: TGI) of 55.5 µM and a GI50 ([30]; read-out: pGI50 (converted)) of 0.257 µM. For the same compound, the LC50 (concentration killing 50% of cells) ([30]; read-out: pLC50 (converted)) was greater than 100 µM, the TGI ([30]; read-out: pTGI (converted)) was 55 µM and the growth at 100 µM [31] was 4%. The growth at 10 µM [32] was 21%, the growth at 0.01 µM [33] was 98% and the growth at 100 µM [34] was -7%.
